RGS4 act: RGS4 potentiation or activation | HEK293 M3R/inducible RGS4, carbachol calcium flux Fluo4; active compounds read low | B-score at 10 µM | 0.92% of 310,000 active | AID 463111;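 active means B-score of the integrated calcium signal more than 4 SD below the library mean, with starting fluorescence not abnormally high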;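 further: negative B-score means reduced calcium response which marks RGS4 activation or potentiation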
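test system = HEK293 cells with stable M3R and inducible RGS4 | schedule = recording 10 s baseline at 1 Hz, 100 s post-agonist | technique = Fluo4-AM (2 µM) calcium-flux fluorescence, kinetic read | measure = Agonist-evoked peak-minus-minimum fluorescence over baseline, integrated ratio, B score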
Kir21 inh: Kir2.1 (mouse) channel inhibition; AID 1672; HEK293-Kir2.1, FluxOR thallium flux fluorescence; active compounds read low; 0.85% of 310,000 active; B-score at 10 µM;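 active means fluorescence ratio B-score at or below minus 3 SD of library scores, with starting-brightness B-score within 2 SD, cut at about -4.2 in these data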;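 further: channel flux triggered by added potassium and thallium sulfate stimulus; B-score of peak minus minimum fluorescence over baseline after thallium stimulus; more negative B-score means stronger Kir2.1 block with less thallium influx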
MrgX1 ag: activates human MrgX1 receptor signaling; Q96LB2; MrgX1-HEK293 cells, Fluo-4 calcium fluorescence, agonist mode; active compounds read high; B-score at 10 µM; 0.44% of 310,000 active;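 active means calcium response B-score plate-corrected fluorescence ratio at least 3 library SD, with starting fluorescence B-score inside 5 SD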
Target sequence (Q96LB2 whole entry, looked up): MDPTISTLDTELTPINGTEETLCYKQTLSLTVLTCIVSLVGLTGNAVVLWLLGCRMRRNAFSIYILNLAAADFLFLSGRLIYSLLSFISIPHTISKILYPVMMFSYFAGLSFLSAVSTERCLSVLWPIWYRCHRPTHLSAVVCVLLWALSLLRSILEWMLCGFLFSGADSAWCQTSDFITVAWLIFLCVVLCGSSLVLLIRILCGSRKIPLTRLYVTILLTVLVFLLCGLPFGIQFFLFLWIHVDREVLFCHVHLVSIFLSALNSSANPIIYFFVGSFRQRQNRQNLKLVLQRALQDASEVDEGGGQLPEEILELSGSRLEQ
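Test system: Stable human MrgX1 HEK293 cell line | Schedule: Overnight plating before 1 h dye loading | Read-out basis: Baseline-normalised fluorescence change ratio, B-scored | Detection: Kinetic calcium dye fluorescence, Fluo-4 NW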
MrgX1 allo act: allosterically activates human MrgX1 receptor signaling. MrgX1-HEK293, Fluo-4 calcium flux, FDSS; active compounds read high. Q96LB2. B-score at 10 µM. 0.63% of 310,000 active;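 active means plate-corrected calcium response at least 3 library SD above typical, normal starting fluorescence, not activating the receptor alone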;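 further: compound read alongside a low EC10 to EC30 dose of BAM8-22 agonist; peak minus trough fluorescence over baseline measured at the second addition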
RGS4 block: human RGS4 inhibition. P49798. HEK293 M3R/RGS4 inducible, Fluo-4 calcium flux; active compounds read high; triggered by carbachol at its EC20. B-score at 10 µM. 0.45% of 310,000 active;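 active means B-score, a plate-corrected calcium signal, over three deviations above library mean, with baseline fluorescence within five deviations of library mean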;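 further: RGS4 expression induced by doxycycline in cells with stable M3 receptor; B-score is computed from the integrated fluorescence ratio over baseline after carbachol; higher B-score means a larger calcium signal and so more RGS4 inhibition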
MrgX1 antagonist: antagonists of human MrgX1 receptor | B-score at 10 µM | MRGX1-HEK293 calcium flux, Fluo-4, BAM8-22 antagonism; active compounds read low | AID 588676 | 1.3% of 310,000 active | Q96LB2;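 active means calcium-response B-score plate-corrected more than 3 library SD below zero, starting fluorescence within 5 deviations, no agonist response on first addition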;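 further: peak minus trough fluorescence over baseline after final BAM8-22 challenge near maximal dose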
Hits are given with their value; i = inactive; nt = no result given. Sampled rows, rich in hits. Any-hit rate of the full collection: about 4.1%.

SMILES	RGS4 act	Kir21 inh	MrgX1 ag	MrgX1 allo act	RGS4 block	MrgX1 antagonist
COC(=O)[C@@H](NC(=O)c1ccccc1OC1CCN(S(C)(=O)=O)CC1)C(C)C	i	i	i	i	i	i
COC(=O)C1Cc2c([nH]c3ccccc23)C2(CCN(Cc3ccccc3)CC2)N1 (centres undefined)	i	-6.8	i	i	i	i
O=C(ON=C1CCN(S(=O)(=O)c2ccccc2)CC1)c1ccc(F)cc1	i	i	i	i	i	-6.1
CCOC(=O)C1=C(CN2CCSCC2)NC(=O)NC1c1cc(C)ccc1C (centres undefined)	i	i	i	i	i	i
C[n+]1ccccc1/C=C/c1cc(Br)ccc1O	-8.51	i	i	i	i	i
CC(NCCC(c1ccccc1)c1ccccc1)c1ccccc1 (centres undefined)	i	-6.4	i	i	i	i
CCOC(=O)c1c(C)n(CCNC(C)=O)c2ccc(OC)cc12	i	i	i	i	i	i
CC(Oc1cccc(Cl)c1)C(=O)NCCCCc1ccccc1 (centres undefined)	i	-5.5	i	i	i	i
O=C1/C(=N/n2cnnc2)c2ccccc2N1Cc1ccccc1	i	i	45	i	i	i
CSc1ccc(CN(C)C(C)C(=O)NCc2ccccc2)cc1 (centres undefined)	i	-9.7	i	i	i	i
CC1CCN(CCOCCOc2ccc(Cl)cc2Br)CC1	i	i	i	i	i	i
COCCNC(=O)c1cc(-c2ccncc2)nc2ccc(S(=O)(=O)N3CCOCC3)cc12	i	i	i	i	i	i
O=C(COc1ccc(C(=S)N2CCOCC2)cc1)N1CCCC1	i	i	i	i	i	i
CC(=O)Nc1ccc(NC(=S)Nc2ccccc2)cc1	i	i	i	i	i	i
CC1(C)CC(O)CC(C)(C)N1CC(O)COCCOc1ccc(Br)cc1 (centres undefined)	i	i	i	i	i	i
CN(c1cccc(NC(=O)Nc2cccc(Cl)c2)c1)S(C)(=O)=O	i	i	i	i	i	-5.2
COc1ccc(OC)c(/C=N/NC(=O)c2ccc(N(C)S(=O)(=O)c3ccccc3)cc2)c1	i	i	i	7	i	i
COc1ccc(CCC(C)NCC(C)c2ccccc2)cc1 (centres undefined)	i	-4.44	i	i	i	i
Cc1nccn1CC(=O)N/N=C/c1cc(Br)cs1	i	i	i	i	i	-5.3
COc1cc2c(cc1OC)C1=CC(=O)C(=O)N1C(C)(C)C2	i	i	i	i	i	i
O=C(NCCN1C(=O)S/C(=C\c2ccc(Cl)c(Cl)c2)C1=O)c1cnccn1	i	i	i	i	i	i
Fc1cccc(CN2CCSCC2)c1	i	i	i	i	i	i
CNC(=S)NNc1ccccc1[N+](=O)[O-]	i	i	i	i	i	i
COc1ccc(C(=O)/C=C/c2cccc(OCc3ccccc3)c2)cc1CSCC(=O)O	i	-6.23	30.1	i	i	i
COc1ccc(-c2c(-c3cccc(C)c3)oc3ccc(-c4ccc5c(c4)OCO5)cc23)cn1	i	i	i	i	i	i
SMILES	RGS4 act	Kir21 inh	MrgX1 ag	MrgX1 allo act	RGS4 block	MrgX1 antagonist
Clc1ccc(-c2cn(-c3ccccc3)c3[n+]2CCS3)cc1	-8.67	i	i	i	i	i
CC1CCCN(C(=O)c2ccc(OC3CCN(CCc4ccccc4)CC3)cc2)C1 (centres undefined)	i	-4.5	i	i	i	i
CCn1c(SCC(=O)Nc2ccccc2C(=O)OC)nnc1-c1ccc(N)cc1	i	i	i	i	i	i
O=C(NCc1cn2ccsc2n1)c1cccc(C(F)(F)F)c1	i	i	i	i	i	i
COc1ccc2c(Cl)c(C(=O)N/N=C/c3ccc4c(c3)OCO4)sc2c1	i	i	i	i	i	i
COc1cccc(-c2nn(-c3ccccc3)cc2C(=O)Nc2nccs2)c1	i	i	i	i	i	i
COc1ccccc1C(=O)NNC(=S)NC(=O)c1sc2ccccc2c1Cl	-8.7	i	36	i	i	i
CCN(Cc1ccc(C#CCCO)cc1)CC1CCCN(CCc2cccc(OC)c2)C1 (centres undefined)	-7	i	i	i	i	i
Cc1nc2scc(-c3ccccc3)c2c(=O)n1N=C1C=CC(=O)C=C1	-7.7	-6.8	nt	nt	i	nt
CC(C)(C)C1C/C(=C/c2ccccn2)C(=O)/C(=C/c2ccccn2)C1 (centres undefined)	i	i	i	i	i	i

Screening data from PubChem.
